The source of these data is ChEMBL document CHEMBL1157394, “Absolute configuration and antimicrobial activity of acylhomoserine lactones” (2008).

Type in all cases: functional
One experiment concerns Bacillus cereus. Kind of experiment: Antimicrobial activity against Bacillus cereus CCT 4060 after 24 hrs by MTT method. The method in brief:
(§1)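 Strain grown on solid nutrient broth slants at 30 °C for 24 h, then suspended in sterile water to 3 × 10⁸ cells/mL (McFarland). Suspension diluted into Mueller-Hinton medium in 96-well plates. Samples started from 1000 µg/mL stock in 20% aqueous DMSO and serially diluted twofold. Incubated 30 °C, 24 h; 0.025% MTT added. Purple wells scored as growth, yellow as inhibition. Run in duplicate; concentration range for growth inhibition reported.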

The next experiment relates to Staphylococcus aureus. Kind of experiment: Antimicrobial activity against Staphylococcus aureus CCT 1295 24 hrs by MTT method. The essentials:
as §1

Another experiment relates to Bacillus subtilis. In words: Antimicrobial activity against Bacillus subtilis CCT 0089 after 24 hrs by MTT method. The essentials: as §1

Active and inactive are the calls of the source. The rule behind the calls is not given here.

For `CCCCCC(=O)CC(=O)NC1CCOC1=O` (racemic), the Activity is 62.5 µg/mL in the experiment with Bacillus cereus, 500 µg/mL in the experiment on Staphylococcus aureus and 62.5 µg/mL in the experiment on Bacillus subtilis.

For the compound `O=C(N[C@H](CO)[C@H](O)c1ccc([N+](=O)[O-])cc1)C(Cl)Cl` [CHLORAMPHENICOL], the values for the Activity in the experiment on Bacillus cereus, in the experiment on Staphylococcus aureus and in the experiment with Bacillus subtilis were 3.91 µg/mL, 7.81 µg/mL and 3.91 µg/mL, respectively.

As to `CCCCCCCCCCCC(=O)CC(=O)NC1CCOC1=O` (racemic), the Activity in the experiment on Bacillus cereus stood at 500 µg/mL; in the experiment with Staphylococcus aureus, 500 µg/mL; with Bacillus subtilis, 250 µg/mL.

Consider `CCCCCCCCCC(=O)CC(=O)NC1CCOC1=O` (racemic), for which the results for the Activity in the experiment on Bacillus cereus, in the experiment with Staphylococcus aureus and with Bacillus subtilis were 125 µg/mL, 500 µg/mL and 125 µg/mL, respectively.

On to `CCCCCCC(=O)NC1CCOC1=O` (racemic), for which the outcome in the experiment with Bacillus cereus and in the experiment with Staphylococcus aureus was inactive. For the same compound, in the experiment with Bacillus subtilis, the Activity was found to be 500 µg/mL.
